MrgX1 antag: human MrgX1 receptor antagonism, primary screen; B-score at 10 µM; MRGX1-HEK293 calcium flux, Fluo-4, BAM8-22 antagonism; active compounds read low; Q96LB2; hit rate 1.3% among 310,000;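 active means calcium-response B-score plate-corrected more than 3 library SD below zero, starting fluorescence within 5 deviations, no agonist response on first addition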;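 further: peak minus trough fluorescence over baseline after final BAM8-22 challenge near maximal dose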
Target sequence (Q96LB2 whole entry, looked up): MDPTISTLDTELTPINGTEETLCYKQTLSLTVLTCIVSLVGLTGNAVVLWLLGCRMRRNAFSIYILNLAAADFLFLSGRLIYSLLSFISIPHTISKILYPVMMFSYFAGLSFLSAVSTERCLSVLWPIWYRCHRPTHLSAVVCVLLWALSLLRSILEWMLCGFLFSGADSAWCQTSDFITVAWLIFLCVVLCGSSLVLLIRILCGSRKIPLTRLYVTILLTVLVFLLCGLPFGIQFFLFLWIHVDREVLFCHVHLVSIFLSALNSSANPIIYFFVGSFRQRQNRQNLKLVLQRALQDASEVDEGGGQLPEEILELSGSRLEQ
RGS4 pot: potentiators or activators of RGS4; HEK293 M3R/inducible RGS4, carbachol calcium flux Fluo4; active compounds read low; B-score at 10 µM; hit rate 0.92% among 310,000;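 active means B-score of the integrated calcium signal more than 4 SD below the library mean, with starting fluorescence not abnormally high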;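 further: negative B-score means reduced calcium response which marks RGS4 activation or potentiation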
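System – HEK293 FlpIn-TREx cells, stable M3R, doxycycline-inducible RGS4 · Reagent – ECmax carbachol challenge · Times – compound preincubation 20 min at room temperature before agonist · Technique – Fluo4 fluorescence kinetic imaging of calcium · Measure – B score of integrated Fluo4 ratio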
RGS4 inh: inhibitors of human RGS4; HEK293 M3R/RGS4 inducible, Fluo-4 calcium flux; active compounds read high; triggered by carbachol at its EC20; B-score at 10 µM; hit rate 0.45% among 310,000; P49798; AID 463165;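 active means B-score, a plate-corrected calcium signal, over three deviations above library mean, with baseline fluorescence within five deviations of library mean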;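 further: RGS4 expression induced by doxycycline in cells with stable M3 receptor; B-score is computed from the integrated fluorescence ratio over baseline after carbachol; higher B-score means a larger calcium signal and so more RGS4 inhibition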
Target sequence (P49798 whole entry, looked up): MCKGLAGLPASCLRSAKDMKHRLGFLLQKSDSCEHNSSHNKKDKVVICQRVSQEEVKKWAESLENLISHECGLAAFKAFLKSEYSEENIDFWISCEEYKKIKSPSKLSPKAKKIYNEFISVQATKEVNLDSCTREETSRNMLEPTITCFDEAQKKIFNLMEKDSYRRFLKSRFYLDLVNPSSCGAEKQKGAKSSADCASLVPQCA
MrgX1 PAM: allosterically activates human MrgX1 receptor signaling; Q96LB2; MrgX1-HEK293, Fluo-4 calcium flux, FDSS; active compounds read high; B-score at 10 µM; hit rate 0.63% among 310,000; AID 588675;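 active means plate-corrected calcium response at least 3 library SD above typical, normal starting fluorescence, not activating the receptor alone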;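 further: compound read alongside a low EC10 to EC30 dose of BAM8-22 agonist; peak minus trough fluorescence over baseline measured at the second addition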
MrgX1 ag: human MrgX1 receptor agonism, primary screen | Q96LB2 | MrgX1-HEK293 cells, Fluo-4 calcium fluorescence, agonist mode; active compounds read high | B-score at 10 µM | hit rate 0.44% among 310,000 | AID 588627;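 active means calcium response B-score plate-corrected fluorescence ratio at least 3 library SD, with starting fluorescence B-score inside 5 SD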
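times = overnight plating, then 30 min 37 °C plus 30 min room-temperature dye loading | assay system = stable human MrgX1 HEK293 cell line | input = fifteen thousand cells per well | signal = kinetic calcium dye fluorescence, Fluo-4 NW | dosing = compound delivered in addition one of three | read-out = B-scored fluorescence response ratio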
MrgX1 antag conf: human MrgX1 receptor antagonism, re-confirmation screen; shares compounds with MrgX1 antag; MrgX1-HEK293, BAM8-22 calcium flux, Fluo-4; active compounds read low; remaining BAM8-22 calcium response % of control (active compounds read low), % at 10 µM; hit rate 19% among 2,300; AID 602420;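 active means remaining agonist calcium response no higher than 100% minus 3 SD of agonist-only control wells, with starting fluorescence near control levels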;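 further: agonist BAM8-22 given at a near maximal EC90 to ECmax level; peak minus minimum fluorescence divided by baseline after agonist addition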
HEK293 Ca flux: activity in parental HEK293 cells lacking MrgX1; fluorescence ratio F(max-min)/F0 at 10 µM; hit rate 2% among 4,000; shares compounds with MrgX1 antag; AID 624111; Fluo-4 calcium fluorescence, FDSS;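 active means duplicate-averaged calcium fluorescence ratio at least three times the standard deviation of buffer wells, a nonspecific response in parental cells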
HEK293 Ca counter: MrgX1 allosteric activator counter-screen hit in parental HEK293 cells; parental HEK293 calcium flux, Fluo-4 fluorescence ratio; active compounds read high; fluorescence ratio F(max-min)/F0 at 10 µM; AID 624114; hit rate 0.4% among 4,000; shares compounds with MrgX1 antag;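 active means calcium fluorescence ratio, averaged over duplicates, at least 3 SD of the buffer-well ratio, meaning a nonspecific response in receptor-free cells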;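 further: untransfected parental HEK293 lacking MrgX1 used as counterscreen for MrgX1 allosteric activators; fluorescence change taken during the second addition on a kinetic imager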
HEK293 Ca cntr2: counter-screen for MrgX1 activators: effect in parental HEK293 cells. shares compounds with MrgX1 antag. Fluo-4 calcium fluorescence (FDSS); active compounds read high. fluorescence ratio F(max-min)/F0 at 10 µM. hit rate 8.7% among 4,000. AID 624115;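 active means calcium fluorescence ratio at least three times the spread of buffer wells, meaning a non-specific response in parental cells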
Active calls of the source: *; i = inactive; / = not tested or not shown. Hits are enriched below; roughly 3.5% of the tested compounds scored in any of these assays.

SMILES	MrgX1 antag	RGS4 pot	RGS4 inh	MrgX1 PAM	MrgX1 ag	MrgX1 antag conf	HEK293 Ca flux	HEK293 Ca counter	HEK293 Ca cntr2
COC(=O)CNC(=O)CNC(=O)Nc1ccccc1	-8.1*	i	i	i	i	83%*	i	i	i
Cc1ccc(NC(=O)CCNS(=O)(=O)c2cc(Br)cnc2N)c(Cl)c1	-5.5*	i	i	i	i	i	i	i	i
O=C(c1ccc(N2CCN(C(=O)c3ccccc3Br)CC2)cc1)c1cccc(F)c1	i	i	i	i	i	/	/	/	/
C/C(=N/Nc1ccc(C(=O)O)cc1)c1ccc(O)c(O)c1O	i	i	i	i	i	/	/	/	/
O=C(C1Cc2ccccc2CN1C(=O)c1ccccc1)N1CCN(c2ccccc2)CC1 (stereo unspecified)	i	i	i	i	i	/	/	/	/
N#Cc1ccc(C(=O)Nc2cccc(NC(=O)c3ccco3)c2)c(F)c1	i	i	i	i	i	/	/	/	/
CCn1c(P(C)(=O)O)nc2cc(NC(=O)c3ccccc3Cl)ccc21	i	i	i	i	i	/	/	/	/
COc1ccc(C(=O)c2sc3nc(C)cc(-c4cccs4)c3c2N)cc1	/	i	i	/	/	/	/	/	/
Cc1ccc(NC(=O)CSc2ncn(-c3ccccc3)n2)cc1C	i	i	i	i	i	/	/	/	/
S=C(NCCc1c[nH]c2ccccc12)NC1CCCC1	-4.9*	i	i	i	i	i	i	i	i
C=CCOc1ccccc1CNCCc1ccc(S(N)(=O)=O)cc1	i	i	i	i	i	/	/	/	/
CC(C)(C)OC(=O)n1cc(/C=N/NC(=O)c2ccco2)c2ccccc21	i	i	i	i	i	/	/	/	/
CCN(CC(=O)Nc1ccccc1C(F)(F)F)C(=O)c1ccccc1Cc1ccccc1	i	i	i	i	i	/	/	/	/
CCCSc1nnc(NC(=O)Nc2ccc(F)cc2)s1	-5.6*	i	i	i	i	71%*	i	i	i
O=C(CCC1CCCN(C(=O)c2ccccc2Cl)C1)N1CCN(c2ccccn2)CC1 (stereo unspecified)	i	i	i	i	i	/	/	/	/
O=C(CS(=O)(=O)Cc1ccccc1)NCc1ccccc1Cl	i	i	i	i	i	/	/	/	/
CCc1ccc(N(CC)C(=O)Cc2c(C(=O)O)n(C)c3ccccc23)cc1	-6.6*	i	i	i	i	i	i	i	i
Cc1ccc(NC(=S)Nc2ccc(Br)cc2)cc1	-5.8*	i	i	i	i	59%*	i	i	i
Cc1cccc(-n2ccnc2SCC(=O)Nc2nnc(C)s2)c1	-7.7*	i	i	i	i	i	i	i	i
COc1ccc(OC)c(S(=O)(=O)Nc2ccc(CC(=O)O)cc2)c1	-9.2*	i	i	i	i	i	i	i	i
C/C(=N\NC(=O)c1ccc(Cn2cc(Br)cn2)o1)c1cccc(NC(=O)C(C)(C)C)c1	i	i	i	i	i	/	/	/	/
O=C(Nc1ccc2[nH]ccc2c1)c1ccccc1	-7.8*	i	i	i	i	84%*	i	i	i
Cc1ccccc1C(=O)N1CCC(C(=O)N(CC(C)C)c2c(N)n(Cc3ccccc3)c(=O)[nH]c2=O)CC1	i	i	i	i	i	/	/	/	/
COc1ccc2oc(C(=O)OCC(=O)NCc3ccccc3OC)c(C)c2c1	-5.1*	i	i	i	i	i	i	i	i
CC1CCN(C(=O)C2CCC(CNS(=O)(=O)c3cccc4cccnc34)CC2)CC1 (stereo unspecified)	-5.3*	i	i	i	i	i	i	i	i
SMILES	MrgX1 antag	RGS4 pot	RGS4 inh	MrgX1 PAM	MrgX1 ag	MrgX1 antag conf	HEK293 Ca flux	HEK293 Ca counter	HEK293 Ca cntr2
O=C1OC(N2C(=O)CC[C@H]2C(=O)Nc2ccc(Br)cc2F)c2ccccc21 (stereo partly specified)	i	i	i	i	i	/	/	/	/
COC(=O)CS(=O)(=O)c1cc(Br)cc2c1N(C(C)=O)CC2	-5.4*	i	i	i	i	i	i	i	65*
O=C(CC1C(=O)NC2CCCCC2N1C(=O)c1ccc(F)cc1)Nc1ccccc1 (stereo unspecified)	-4.8*	i	i	i	i	i	i	i	i
C/C(=N\O)C(C)(C)Nc1ccc(F)cc1	i	i	i	i	i	/	/	/	/
CCOc1ccc(C(=O)N2CCN(Cc3ccccc3)CC2)cc1OCC	/	i	i	/	/	/	/	/	/
Cc1cc(C)c(C(N)=O)c(NC(=O)Nc2ccccc2Cl)n1	-4.6*	i	i	i	i	i	i	i	i
Cc1ccc(S(=O)(=O)N2CCOc3ccccc32)c(C)c1NS(C)(=O)=O	i	i	i	i	i	/	/	/	/
Cc1ccnc(NS(=O)(=O)c2ccc(NC(=O)c3ccc(Cl)cc3[N+](=O)[O-])cc2)n1	i	i	i	i	i	/	/	/	/
Nc1nc(CN2CCN(C(=O)c3ccco3)CC2)nc(Nc2cccc(Cl)c2)n1	i	i	i	i	i	/	/	/	/
O=S1(=O)N=C2CCCCCN2C(c2ccccc2)N1 (stereo unspecified)	-4.6*	i	i	i	i	85%*	i	i	i
Cc1cc(C)n(-c2nnc(C)n2N)n1	-5.9*	i	i	i	i	85%*	i	i	i
Cn1cccc1/C=N/n1c(-c2ccc(Cl)cc2)n[nH]c1=S	i	i	i	i	i	/	/	/	/
O=C(O)C1=C(C(=O)N2CCN(C(=O)c3ccco3)CC2)CCCC1	-5.6*	i	i	i	i	i	i	i	i
